The source of these data is PMC7408256 (ACS Omega, 2020).

The structures appear in SMILES notation.

In series [1] the test system is newly formed blood capillaries of HET-CAM. Briefly: HET-CAM angiogenesis study. It is filed as in vivo, hen. The essentials: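 Fertilized hen eggs were incubated 9 days at 37 °C with rotation, in groups of three. Test compound at 40 μM in 40 μL of 40% DMSO in saline was dropped onto a 5 mm filter-paper disc on the CAM. Control got 40 μL vehicle. On day 11 each egg was angiographed. Newly formed small vessels within a 100 mm2 circle were counted by image analysis. One-way ANOVA with Dunnett's test.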

The subject of series [2] is K-562. Briefly: NCI one-dose screen: K-562. Type of series: cell-based. The conditions noted are these: Homo sapiens, K562, read-out: Growth inhibition percentage (GI %). An outline of the steps:
(§1)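 Cells grown in RPMI 1640 with 5% FBS and 2 mM L-glutamine, seeded at 5000–40,000 cells/well, preincubated 24 h at 37 °C and 5% CO2. Time-zero plates were TCA-fixed. Test compound (DMSO stock diluted in gentamicin medium) was added at a final 10^-5 M for 48 h. Cells were TCA-fixed (80% for suspension lines), SRB-stained and read at 515 nm. GI% = 100 − % growth versus untreated control.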

The subject of series [3] is MOLT-4. The series can be described thus: NCI one-dose screen: MOLT-4. Type of series: cell-based. The conditions noted are these: Homo sapiens, MOLT-4, read-out: Growth inhibition percentage (GI %). An outline of the steps:
as §1

Series [4] relates to SR. The series can be described thus: NCI one-dose screen: SR. The following applies: Homo sapiens, read-out: Growth inhibition percentage (GI %). Type of series: cell-based. An outline of the steps:
(§2)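 Human tumour lines grown in RPMI 1640 with 5% FBS and 2 mM L-glutamine, seeded at 5000–40,000 cells/well, 24 h at 37 °C, 5% CO2. Time-zero plates TCA-fixed. Test compound (DMSO stock at 400× final) added to a final 10 µM, 48 h at 37 °C. Cells fixed with cold TCA (50% adherent, 80% suspension) and stained with sulforhodamine B; absorbance read at 515 nm. GI% = 100 − % growth relative to untreated control.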

Series [5] relates to EKVX. Briefly: NCI one-dose screen: EKVX. The following applies: Homo sapiens, read-out: Growth inhibition percentage (GI %). It is filed as cell-based. An outline of the steps:
as §1

The test system of series [6] is NCI-H460. The series can be described thus: NCI one-dose screen: NCI-H460. It is filed as cell-based. The following applies: Homo sapiens, NCI-H460, read-out: Growth inhibition percentage (GI %). The essentials: as §1
Series [7] has as its system HCC-2998. The series can be described thus: NCI one-dose screen: HCC-2998. It is filed as cell-based. The conditions noted are these: Homo sapiens, HCC 2998, read-out: Growth inhibition percentage (GI %). An outline of the steps:
as §1

Series [8] deals with HCT-116. The series can be described thus: NCI one-dose screen: HCT-116. Type of series: cell-based. The following applies: Homo sapiens, HCT-116, read-out: Growth inhibition percentage (GI %), HCT-116, colon cancer; single dose 10 μM. The essentials: as §1
Series [9] has as its system SF-539. The series can be described thus: NCI one-dose screen: SF-539. It is filed as cell-based. The following applies: Homo sapiens, SF-539, read-out: Growth inhibition percentage (GI %). An outline of the steps:
as §1

Series [10] deals with SNB-19. The series can be described thus: NCI one-dose screen: SNB-19. Type of series: cell-based. The conditions noted are these: Homo sapiens, SNB-19, read-out: Growth inhibition percentage (GI %). The essentials: as §1
Series [11] has as its system SK-MEL-2. The series can be described thus: NCI one-dose screen: SK-MEL-2. Type of series: cell-based. The following applies: Homo sapiens, SK-MEL-2, read-out: Growth inhibition percentage (GI %). An outline of the steps:
as §1

For series [12], the system named is OVCAR-3. The series can be described thus: NCI one-dose screen: OVCAR-3. It is filed as cell-based. The following applies: Homo sapiens, OVCAR-3, read-out: Growth inhibition percentage (GI %). An outline of the steps: as §1
Series [13] concerns 786-0. The series can be described thus: NCI one-dose screen: 786-0. Type of series: cell-based. The following applies: Homo sapiens, 786-0, read-out: Growth inhibition percentage (GI %). The essentials: as §1
For series [14], the system named is RXF 393. The series can be described thus: NCI one-dose screen: RXF 393. It is filed as cell-based. The conditions noted are these: Homo sapiens, RXF 393, read-out: Growth inhibition percentage (GI %). The essentials: as §1
Series [15] concerns MCF7. Briefly: NCI one-dose screen: MCF7. Type of series: cell-based. The following applies: Homo sapiens, MCF7, read-out: Growth inhibition percentage (GI %). The essentials: as §1
In series [16] the test system is MDA-MB-231. The series can be described thus: NCI one-dose screen: MDA-MB-231. Type of series: cell-based. The conditions noted are these: Homo sapiens, MDA-MB-231, read-out: Growth inhibition percentage (GI %). An outline of the steps:
as §1

Series [17] relates to NCI 58 human cell lines. Briefly: NCI one-dose screen: whole panel summary. Type of series: cell-based. The essentials: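 NCI 58-line single-dose screen in nine subpanels. Cells were exposed for 48 h at 37 °C to a final 10 µM test compound. Growth was measured by sulforhodamine B staining against time-zero and untreated-control plates. For each compound, percent growth relative to untreated cells was averaged across the panel as mean % growth. GI% per line = 100 − % growth.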

In series [18] the test system is chick embryos / HET-CAM. The series can be described thus: HET-CAM mortality and toxicity. It is filed as in vivo, hen. The conditions noted are these: 40 μM, 40 μL in 40% DMSO in sterile saline, applied 9th day, examined 11th day. An outline of the steps:
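Hen eggs were incubated at 37 °C with 2-hourly rotation and candled on day 5; dead eggs were excluded. A window was opened and taped. On day 9, 40 μL of test compound (40 or 100 μM, in 40% or 100% DMSO in saline) went onto a 5 mm filter disc at a low-vessel-density CAM area, 3 eggs/concentration. Embryo toxicity and mortality were assessed by candling on day 11.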

Series [19] relates to VEGFR2. The following applies: cited from earlier work.
Series [20] deals with multiple tyrosine kinase. The following applies: target not named at the place (multiple tyrosine kinase; context VEGFR2) ref 14; cited from earlier work.
Series [21] relates to A549/ATCC. Briefly: NCI one-dose screen: A549/ATCC. It is filed as cell-based. The following applies: Homo sapiens, A549, read-out: Growth inhibition percentage (GI %). The essentials:
as §1

The subject of series [22] is TK-10. The series can be described thus: NCI one-dose screen: TK-10. It is filed as cell-based. The following applies: Homo sapiens, TK-10, read-out: Growth inhibition percentage (GI %). An outline of the steps:
as §2

The test system of series [23] is PC-3. The series can be described thus: NCI one-dose screen: PC-3. Type of series: cell-based. The conditions noted are these: Homo sapiens, PC-3, read-out: Growth inhibition percentage (GI %). The essentials: as §1
Series [24] has as its system T-47D. The series can be described thus: NCI one-dose screen: T-47D. Type of series: cell-based. The following applies: Homo sapiens, T47D, read-out: Growth inhibition percentage (GI %). The essentials: as §2
Series [25] concerns the target c-Met kinase. The following applies: read-out: IC50 c-Met; cited from earlier work.
Where [26] appears, read: 40 μM, versus 40% DMSO negative control.

Usually inhibition stands for the percentage by which the read-out fell short of the control. As usually defined, the IC50 is the concentration that gives 50% inhibition. Broadly, the Ki is the dissociation constant of the complex between target and ligand, obtained from inhibition or displacement.

As for `C[C@@H]1C[C@H]2[C@@H]3CCC4=CC(=O)C=C[C@]4(C)[C@@]3(F)[C@@H](O)C[C@]2(C)[C@@]1(O)C(=O)CO` [DEXA, dexamethasone, reference compound], the “reduction in the number of newly formed blood capillaries” value in [1] (DEXA 0.02 μg, positive control, versus 40% DMSO, P < 0.001) is on record as 54%.

In the case of `O=C1Nc2ccccc2C1=NNc1nnc2n1N=C(c1ccccc1)CS2` [6a, 3-(2-(6-Phenyl-7H-[1,2,4]triazolo[3,4-b][1,3,4]thiadiazin-3-yl)hydrazineylidene)indolin-2-one], the inhibition at 10 µM in [2] stood at 23%; in [3] it was 13%; in series [4], 23%; in [5], 13%; in series [6], 17%; in [7], 19%. Further, the inhibition at 10 µM in series [8] is 14%; in series [9] it was 18%; in [10], 17%; in [11], 13%; in series [12], 12%; in series [13], 19%. Besides, the figures for the inhibition at 10 µM in series [14], in series [15] and in series [16] were 18%, 29% and 12%, respectively. For the same molecule, in series [17] (single dose 10 μM, cell lines as listed in the sentence), the “GI (range over the susceptible cell lines listed in the sentence)” value is recorded as 35–57%. Moreover, in series [1] (setting [26]), the “increase in the number of newly formed blood capillaries” value is on record as 33%.

In the case of `COc1ccc(C2=Nn3c(N/N=C4\C(=O)Nc5ccc(F)cc54)nnc3SC2)cc1` [6j, 5-Fluoro-3-(2-(6-(4-methoxyphenyl)-7H-[1,2,4]triazolo[3,4-b][1,3,4]thiadiazin-3-yl) hydrazineylidene)indolin-2-one], the “toxicity / mortality against HET-CAM and the chick embryos” value (“toxicity / mortality” below) in series [18] was “toxic”.

On to `CCCN1C(=O)C(=NNc2nnc3n2N=C(c2ccc(OC)cc2)CS3)c2cc(Cl)ccc21` [6w, 5-Chloro-3-(2-(6-(4-methoxyphenyl)-7H-[1,2,4]triazolo[3,4-b][1,3,4]thiadiazin-3-yl)hydrazineylidene)-1-propylindolin-2-one], for which, in series [18], the “toxicity / mortality” value is “toxic”.

Consider `Cc1ccc(C2=Nn3c(NN=C4C(=O)Nc5ccccc54)nnc3SC2)cc1` [6c, 3-(2-(6-(p-Tolyl)-7H-[1,2,4]triazolo[3,4-b][1,3,4]thiadiazin-3-yl)hydrazineylidene)-indolin-2-one], for which the “toxicity / mortality” value in series [18] is listed as “toxic”.

`Cc1[nH]c(/C=C2\C(=O)Nc3ccc(F)cc32)c(C)c1C(=O)NC[C@H](O)CN1CCOCC1` [SU14813]: in series [19] (read-out: IC50 VEGFR2), the IC50 is 0.04 µM.

With `COc1ccc(C2=Nn3c(NN=C4C(=O)N(Cc5ccccc5)c5ccccc54)nnc3SC2)cc1` [6x, 1-Benzyl-3-(2-(6-(4-methoxyphenyl)-7H-[1,2,4]triazolo[3,4-b][1,3,4]thiadiazin-3-yl)hydrazineylidene)indolin-2-one], the “change in the number of blood vessels (in words)” value in series [1] (setting [26]) is given as “significant decrease”.

Consider `CCN(CC)CCNC(=O)c1c(C)[nH]c(/C=C2\C(=O)Nc3ccc(F)cc32)c1C` [sunitinib], for which, in series [20], the Ki is 0.009 µM.

On to `COc1ccc(C2=Nn3c(NN=C4C(=O)Nc5ccc(OC)cc54)nnc3SC2)cc1` [6n, 5-Methoxy-3-(2-(6-(4-methoxyphenyl)-7H-[1,2,4]triazolo[3,4-b][1,3,4]thiadiazin-3-yl)hydrazineylidene)indolin-2-one], for which the inhibition at 10 µM in series [2] came out at 19%; in series [3] it was 12%; in series [21], 29%; in [22], 17%; in series [23] it was 10%; in series [24], 15%. The “change in the number of blood vessels (in words)” value in series [1] (setting [26]) is given as “significant decrease”. Also, in series [1] (40 μM, versus 40% DMSO negative control, 11th day), the “reduction in the number of newly formed blood capillaries (angiogenesis)” value stood at 27%.

Take `COc1ccc(C2=Nn3c(NN=C4C(=O)N(C)c5ccc(Cl)cc54)nnc3SC2)cc1` [6u, 5-Chloro-3-(2-(6-(4-methoxyphenyl)-7H-[1,2,4]triazolo[3,4-b][1,3,4]thiadiazin-3-yl)hydrazineylidene)-1-methylindolin-2-one]: in [18], the “toxicity / mortality” value was “toxic”.

In the case of `Cc1[nH]c(/C=C2\C(=O)Nc3ccc(S(=O)(=O)N(C)c4cccc(Cl)c4)cc32)c(C)c1C(=O)N1CCN(C)CC1` [SU11274], the IC50 in series [25] is 0.012 µM.

Regarding `Cc1[nH]c(/C=C2\C(=O)Nc3ccccc32)c(C)c1CCC(=O)O` [Orantinib], the Ki in series [19] (read-out: Ki VEGFR2) is 0.009 µM.

Turning to `COc1ccc(C2=Nn3c(NN=C4C(=O)Nc5ccc(Cl)cc54)nnc3SC2)cc1` [6l, 5-Chloro-3-(2-(6-(4-methoxyphenyl)-7H-[1,2,4]triazolo[3,4-b][1,3,4]thiadiazin-3-yl)hydrazineylidene)indolin-2-one], the inhibition at 10 µM in [2] came to 15%; in series [4] it was 23%; in series [21], 23%. Moreover, the “sensitive cell lines no.” value in [17] (number of cell lines of the panel with GI % shown (higher than 10%), 10 μM) worked out at 6.
